Reference: ChEMBL document CHEMBL1125251, “4'-Hydroxy-3-methoxyflavones with potent antipicornavirus activity” (J Med Chem, 1991)
In brackets after ≈: the same amount, converted by molar mass.

Legend:
Human rhinovirus sp. [1] = assay: Minimum drug concentration at which 99% of the rhino virus is inhibited.; type: functional
How it was run: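 End-point titration with rhinovirus type 15 on human skin fibroblast monolayers. Cells were infected with serial 10-fold virus dilutions and allowed 1 h adsorption at 37 °C. Serial 2-fold compound dilutions were then added and plates incubated at 33 °C. CPE was read daily by light microscopy for at least 1 week, titres as TCD50/mL. ED99 = minimum concentration inhibiting 99% of virus.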

Rattus norvegicus [2] = species: Rattus norvegicus; assay: Mutagenicity evaluated by calculating number of revertants using Salmonella Typhimurium strain TA 100 (2.5 mg/plate) with S9 mix from rat liver; type: functional
How it was run: (§1)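 Ames plate incorporation assay with Salmonella typhimurium TA 98 or TA 100, with or without rat liver S9 (20 µL S9 per plate). S9 came from male Wistar rats induced with phenobarbital (0.1% in drinking water) plus β-naphthoflavone (80 mg/kg ip on day 5 in corn oil), fasted 24 h and killed on day 7. Revertants per plate counted on duplicate plates per dose.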

Rattus norvegicus [3] = species: Rattus norvegicus; assay: Compound was evaluated for the mutagenicity by calculating number of revertants using Salmonella Typhimurium strain TA 98 (2.5 mg/plate) with S9 mix from rat liver; type: functional; how it was run: as §1
Enterovirus C [4] = assay: Minimal dose which produces titer reduction at 10 ug/mL (mD RF10e3); type: functional
Rattus norvegicus [5] = species: Rattus norvegicus; assay: Mutagenicity evaluated by calculating number of revertants using Salmonella Typhimurium strain TA 98 (0.25 mg/plate) without S9 mix from rat liver; type: functional
How it was run: (§2)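 Ames plate incorporation assay with Salmonella typhimurium TA98 or TA100, without S9, at 0.25 mg/plate. Revertants per plate were counted on duplicate plates per dose. Quercetin was the standard mutagen.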

Rattus norvegicus [6] = species: Rattus norvegicus; assay: Mutagenicity evaluated by calculating number of revertants using Salmonella Typhimurium strain TA 100 (0.25 mg/plate) with S9 mix from rat liver; type: functional; how it was run: as §1
Human rhinovirus sp. [7] = assay: Antirhinovirus activity against rhinovirus serotype 41 which were grown on Ohio HeLa cells; type: functional
Human rhinovirus sp. [8] = assay: Antirhinovirus activity against rhinovirus serotype 9 which were grown on Ohio HeLa cells; type: functional
Human rhinovirus sp. [9] = assay: Cytotoxic dose at which 50% growth of normal cells is inhibited against rhino virus infection.; type: functional
How it was run: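 Human skin fibroblasts, 10⁶ cells per flask, given serial 2-fold dilutions in quadruplicate in M-199 with 6% newborn calf serum and held 6 days at 37 °C. Cells were trypsinized, counted in a chamber and reseeded with compound over five repeat cycles. CyD50 = lowest concentration at least doubling cell generation time relative to untreated control.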

Rattus norvegicus [10] = species: Rattus norvegicus; assay: Mutagenicity evaluated by calculating number of revertants using Salmonella Typhimurium strain TA 100 (0.25 mg/plate) without S9 mix from rat liver according to the plate incorporation assay.; type: functional; how it was run: as §2
Rattus norvegicus [11] = species: Rattus norvegicus; assay: Mutagenicity evaluated by calculating number of revertants using Salmonella Typhimurium strain TA 98 (2.5 mg/plate) without S9 mix from rat liver according to the plate incorporation assay.; type: functional; how it was run: as §1
Enterovirus C [12] = assay: Maximal non-toxic dose (MNTD) that shows antiviral activity.; type: functional
How it was run: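 End-point titration. Poliovirus type 1 Brunhilde was run in Vero cells at 37 °C with a 3-day read. Rhinovirus 15 was run in human skin fibroblasts at 33 °C with a 7-day read. Monolayers got serial 10-fold virus dilutions and adsorbed 1 h at 37 °C, then serial 2-fold compound dilutions (DMSO stock in maintenance medium). CPE was read by light microscopy. RF = control titer (TCD50/mL) / titer at maximal nontoxic dose.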

[13] = Cytotoxic dose at which 50% growth of normal cells is inhibited; type: cell-based; details: chlorocebus sabaeus, Vero cells; read-out: CyD50
How it was run: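 Cell-growth cytotoxicity in Vero cells or human skin fibroblasts. Serial 2-fold dilutions in M-199 with 6% newborn calf serum were added in quadruplicate to 10⁶ cells and held 6 days at 37 °C. Cells were trypsinized, counted and reseeded with compound, repeated five times. Generation time was calculated per concentration. CyD50 = lowest concentration at least doubling generation time versus untreated cells.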

Human rhinovirus sp. [14] = assay: Antirhinovirus activity against rhinovirus serotype 89 which were grown on Ohio HeLa cells; type: functional
Human rhinovirus sp. [15] = assay: Antirhinovirus activity against rhinovirus serotype 29 which were grown on Ohio HeLa cells; type: functional
Human rhinovirus sp. [16] = assay: Antirhinovirus activity against rhinovirus serotype 14 which were grown on Ohio HeLa cells; type: functional
Human rhinovirus sp. [17] = assay: Antirhinovirus activity against rhinovirus serotype 39 which were grown on Ohio HeLa cells; type: functional
Human rhinovirus sp. [18] = assay: Antirhinovirus activity against rhinovirus serotype 63 which were grown on Ohio HeLa cells; type: functional
Enterovirus C [19] = assay: The ratio of the poliovirus viral titer of the virus control (reduction factor) to the viral titer in the presence of the maximal non-toxic dose (RF MNTD); type: functional
How it was run: (§3)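 Poliovirus type 1 Brunhilde 1A/S3 in Vero monolayers. Serial 10-fold virus dilutions adsorbed 1 h at 37 °C, then serial 2-fold compound dilutions were added. Incubated at 37 °C and scored for CPE by light microscopy, with a 3-day readout. Titer reduction is control/treated TCD50/mL. ED99 is the minimum concentration inhibiting 99% of virus. Virus, cell and compound controls were included.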

[20] = Therapeutic Index measured as the ratio of CyD50 (rhino) / ED99 (rhino) values.; details: read-out: Therapeutic index 99
How it was run: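 TI99 = CyD50/ED99 for rhinovirus 15. ED99 came from end-point titration in human skin fibroblasts at 33 °C over 7 days. CyD50 came from fibroblast growth: 10⁶ cells were given serial 2-fold compound dilutions in quadruplicate for 6 days at 37 °C, then counted and reseeded, repeated five times. Generation time was calculated per concentration.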

Rattus norvegicus [21] = species: Rattus norvegicus; assay: Mutagenicity evaluated by calculating number of revertants using Salmonella Typhimurium strain TA 100 (2.5 mg/plate) without S9 mix from rat liver; type: functional; how it was run: as §1
[22] = Therapeutic Index measured as the ratio of CyD50(polio) / ED99(polio) values; type: organism-based; details: enterovirus c; read-out: Therapeutic index 99
How it was run: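 TI99 = CyD50/ED99 for poliovirus. ED99 came from end-point titration in Vero cells at 37 °C over 3 days. CyD50 came from Vero cell growth: 10⁶ cells were given serial 2-fold compound dilutions in quadruplicate for 6 days at 37 °C, then trypsinized, counted and reseeded, repeated five times. Generation time was calculated per concentration.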

Human rhinovirus sp. [23] = assay: Antirhinovirus activity against rhinovirus serotype 15 which were grown on Ohio HeLa cells; type: functional
Enterovirus C [24] = assay: Minimum drug concentration at which 99% of the polio virus is inhibited; type: functional; how it was run: as §3
Human rhinovirus sp. [25] = assay: Antirhinovirus activity against rhinovirus serotype 59 which were grown on Ohio HeLa cells; type: functional
Rattus norvegicus [26] = species: Rattus norvegicus; assay: Compound was evaluated for the mutagenicity by calculating number of revertants using Salmonella Typhimurium strain TA 98 (0.25 mg/plate) with S9 mix from rat liver; type: functional; how it was run: as §1
Human rhinovirus sp. [27] = assay: Antirhinovirus activity against rhinovirus serotype 2 which were grown on Ohio HeLa cells; type: functional
Human rhinovirus sp. [28] = assay: Antirhinovirus activity against rhinovirus serotype 85 which were grown on Ohio HeLa cells; type: functional

COc1c(-c2ccc(O)cc2)oc2cc(O)c(C)c(C)c2c1=O
ED99 (Human rhinovirus sp. [1]): 0.5 µg/mL | Revertants/plate (Rattus norvegicus [2]): 94 | Revertants/plate (Rattus norvegicus [3]): 9 | Minimal dose (Enterovirus C [4]): <2.5 µg/mL | Revertants/plate (Rattus norvegicus [5]): 12 | Revertants/plate (Rattus norvegicus [6]): 103 | MIC50 (Human rhinovirus sp. [7]): 0.088 µg/mL (≈ 0.282 µM) | MIC50 (Human rhinovirus sp. [8]): 0.156 µg/mL (≈ 0.499 µM) | CyD50 (Human rhinovirus sp. [9]): 100 µg/mL | Revertants/plate (Rattus norvegicus [10]): 110 | Revertants/plate (Rattus norvegicus [11]): 10 | Max non-toxic dose (Enterovirus C [12]): >100 µg/mL | CC50 [13]: > 100 µg/mL | MIC50 (Human rhinovirus sp. [14]): 0.5 µg/mL (≈ 1.6 µM) | MIC50 (Human rhinovirus sp. [15]): 0.078 µg/mL (≈ 0.25 µM) | MIC50 (Human rhinovirus sp. [16]): 0.072 µg/mL (≈ 0.231 µM) | MIC50 (Human rhinovirus sp. [17]): 0.088 µg/mL (≈ 0.282 µM) | MIC50 (Human rhinovirus sp. [18]): 0.074 µg/mL (≈ 0.237 µM) | Reduction factor (Enterovirus C [19]): 1000000 | selectivity ratio [20]: > 200 | Revertants/plate (Rattus norvegicus [21]): 85 | selectivity ratio [22]: > 1000 | MIC50 (Human rhinovirus sp. [23]): 0.088 µg/mL (≈ 0.282 µM) | ED99 (Enterovirus C [24]): 0.1 µg/mL | MIC50 (Human rhinovirus sp. [25]): 0.016 µg/mL (≈ 0.0512 µM) | Revertants/plate (Rattus norvegicus [26]): 20 | MIC50 (Human rhinovirus sp. [27]): 0.044 µg/mL (≈ 0.141 µM) | MIC50 (Human rhinovirus sp. [28]): 0.076 µg/mL (≈ 0.243 µM)
